Measured values: PMC5974556 (ChemistryOpen, 2018)
In brackets after ≈: the same amount, converted by molar mass. Counter-ions that a name gives are not always drawn. Marks after values point to notes of the source that are not given here.

What was measured:
HepG2 cells [1] = experiment: Protein content; type: cell-based; settings: Homo sapiens, HepG2, 72 h, read-out: HepG2 IC50 SRB
In short: (§1)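 Seeded 2×10^4 cells per well for 24 h, then treated with or without test compound for three days, in triplicate. Fixed with 50% TCA for 1 h at 4 °C, washed and dried. Stained 30 min at 4 °C with 0.4% sulforhodamine B in 1% acetic acid, rinsed with 1% acetic acid. Dye redissolved in Tris buffer, absorbance read at 490 nm. Doxorubicin control; MTT and SRB data pooled, mean ± SD, n≥6.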

Caco‐2 cells [2] = experiment: Mitochondria activity; type: cell-based; settings: Homo sapiens, Caco-2, 72 h, read-out: Caco‐2 IC50 MTT
In short: (§2)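 Cells kept in DMEM+glutamax with 1% NEAA, 1% P/S and 10% FBS at 37 °C, 10% CO2. Seeded 2×10^4 per well for 24 h, then exposed 72 h to test compound at various concentrations in serum-free medium, in triplicate. MTT (5 mg/mL in PBS) added for 2 h, formazan dissolved in DMSO, read at 570 nm. IC50 from % survival; doxorubicin control; MTT and SRB data pooled, mean ± SD, n≥6.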

EA.hy926 cells [3] = experiment: Protein content; type: cell-based; settings: Homo sapiens, EA.hy 926, 72 h, read-out: EA.hy926 IC50 SRB
In short: as §1

Caco‐2 cells [4] = experiment: Protein content; type: cell-based; settings: Homo sapiens, Caco-2, 72 h, read-out: Caco‐2 IC50 SRB
In short: as §1

HT‐29 cells [5] = experiment: Intracellular ROS; type: cell-based; settings: Homo sapiens; for activity at 1 µM: HT-29, read-out: Intracellular ROS, percentage compared to the untreated control cells (ROS/SRB), HT‐29, 1 μM; for activity at 10 µM: HT-29, read-out: Intracellular ROS, percentage compared to the untreated control cells (ROS/SRB), HT‐29, 10 μM
In short: (§3)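 Cells grown in DMEM+glutamax with 1% NEAA, 1% P/S and 10% FBS at 37 °C, 10% CO2. Seeded at 2×10^4 cells/well for 24 h, then confluent cells were exposed to test compound at 1 or 10 µM in serum-free medium, with NAC as control. Cells were washed, loaded with DCFH-DA for 30 min, then kept 1 h in phenol red-free DMEM. Fluorescence read at ex 485/em 535 nm, normalised to same-well SRB protein (490 nm) and given as % of untreated cells. Mean ± SD, n≥3; two-tailed t-test with unequal variances.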

HepG2 cells [6] = experiment: Intracellular ROS; type: cell-based; settings: Homo sapiens; for activity at 1 µM: HepG2, read-out: Intracellular ROS, percentage compared to the untreated control cells (ROS/SRB), HepG2, 1 μM; for activity at 10 µM: HepG2, read-out: Intracellular ROS, percentage compared to the untreated control cells (ROS/SRB), HepG2, 10 μM
In short: as §3

EA.hy926 cells [7] = experiment: Mitochondria activity; type: cell-based; settings: Homo sapiens, EA.hy 926, 72 h, read-out: EA.hy926 IC50 MTT
In short: as §2

HT‐29 cells [8] = experiment: Mitochondria activity; type: cell-based; settings: Homo sapiens, HT-29, 72 h, read-out: HT‐29 IC50 MTT
In short: as §2

HT‐29 cells [9] = experiment: Protein content; type: cell-based; settings: Homo sapiens, HT-29, 72 h, read-out: HT‐29 IC50 SRB
In short: as §1

EA.hy926 cells [10] = experiment: Intracellular ROS; type: cell-based; settings: Homo sapiens; for activity at 1 µM: EA.hy 926, read-out: Intracellular ROS, percentage compared to the untreated control cells (ROS/SRB), EA.hy926, 1 μM; for activity at 10 µM: EA.hy 926, read-out: Intracellular ROS, percentage compared to the untreated control cells (ROS/SRB), EA.hy926, 10 μM
In short: as §3

[11] = Ferric reducing antioxidant power; settings: chemical antioxidant capacity, n=3
In short: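 FRAP reagent made from acetate buffer, TPTZ in ethanol and FeCl3·6H2O in dilute HCl, mixed 10:1:1, with TPTZ and iron solutions fresh daily. Sample mixed with reagent 1:9, absorbance read at 593 nm after 4 min. Values expressed as Trolox equivalents by linear regression on a Trolox standard curve; α-tocopherol positive control.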

[12] = Water solubility, shake flask method in 0.1 M phosphate buffer pH 6.8; type: physicochemical; settings: 37 °C, pH 6.8, aqueous buffer, thermodynamic from solid
In short: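 Excess solid added to 1 mL sodium phosphate buffer, pH 6.8. Two conditions: 90 min sonication at 37 °C, or 30 min sonication at 37 °C, 23 h shaking at 300 rpm, then 30 min sonication. Centrifuged 14000 rpm for 5 min, filtered (0.2 µm) at 37 °C and diluted in DMSO. Quantified by LC at maximum absorbance against standard curves; independent triplicates.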

Caco‐2 cells [13] = experiment: Intracellular ROS; type: cell-based, human; settings: protein content normalization, mean±SD, n≥3
In short: as §3

HepG2 cells [14] = experiment: Mitochondria activity; type: cell-based; settings: Homo sapiens, HepG2, 72 h, read-out: HepG2 IC50 MTT
In short: as §2

In the case of COCCCN1C(/C=C/c2cccnc2)=CC(=O)CC1c1cccnc1 (centres unmarked) [6 d, (E)‐1‐(3‐Methoxypropyl)‐2‐(pyridin‐3‐yl)‐6‐[2‐(pyridin‐3‐yl)vinyl]‐2,3‐dihydropyridin‐4(1H)‐one], the IC50 (HepG2 cells [1]) is reported as greater than 75 µM, the IC50 (Caco‐2 cells [2]) is reported as greater than 75 µM and the IC50 (EA.hy926 cells [3]) is reported as greater than 75 µM. For the same molecule, the IC50 (Caco‐2 cells [4]) was greater than 75 µM, the activity at 1 µM (HT‐29 cells [5]) was 83.4 ± 5.6% and the activity at 10 µM (HT‐29 cells [5]) was 88.4 ± 4.1%. The activity at 1 µM (HepG2 cells [6]) was 85.6 ± 8.9%, the activity at 10 µM (HepG2 cells [6]) was 95.7 ± 10% and the IC50 (EA.hy926 cells [7]) was greater than 75 µM. For the same molecule, the IC50 (HT‐29 cells [8]) was greater than 75 µM, the IC50 (HT‐29 cells [9]) was greater than 75 µM and the activity at 1 µM (EA.hy926 cells [10]) was 95.2 ± 5%. The activity at 10 µM (EA.hy926 cells [10]) was 98.3 ± 5.3%, the FRAP [11] was 0.00 Trolox equiv per μM and the solubility at 90 min [12] was 1280 ± 61.2 µM (≈ 448 µg/mL). The solubility at 24 h [12] was 2980 ± 166 µM (≈ 1040 µg/mL), the “Intracellular ROS, percentage compared to the untreated control cells (ROS/SRB), Caco‐2, 1 μM” value (Caco‐2 cells [13]) was 90.8±6.3% and the “Intracellular ROS, percentage compared to the untreated control cells (ROS/SRB), Caco‐2, 10 μM” value (Caco‐2 cells [13]) was 89.9±3.4%. The IC50 (HepG2 cells [14]) was greater than 75 µM.

O=C(/C=C(O)/C=C/c1ccc[nH]1)/C=C/c1ccc[nH]1 [compound 4, (1E,4Z,6E)‐5‐Hydroxy‐1,7‐di(1H‐pyrrol‐2‐yl)hepta‐1,4,6‐trien‐3‐one] gave an IC50 (HepG2 cells [1]) of 9.8 ± 1.5 µM, an IC50 (Caco‐2 cells [2]) of 7.5 ± 1.6 µM and an IC50 (EA.hy926 cells [3]) of 9 ± 2.2 µM. It also gave an IC50 (Caco‐2 cells [4]) of 9.7 ± 0.6 µM, an activity at 1 µM (HT‐29 cells [5]) of 105 ± 6.3% and an activity at 10 µM (HT‐29 cells [5]) of 121 ± 8.7%. For the same molecule, the activity at 1 µM (HepG2 cells [6]) was 75.6 ± 14.6%, the activity at 10 µM (HepG2 cells [6]) was 121 ± 26.1% and the IC50 (EA.hy926 cells [7]) was 8.3 ± 0.9 µM. It also gave an IC50 (HT‐29 cells [8]) of 8.9 ± 0.5 µM, an IC50 (HT‐29 cells [9]) of 9.6 ± 0.5 µM and an activity at 1 µM (EA.hy926 cells [10]) of 295 ± 38.5%. The activity at 10 µM (EA.hy926 cells [10]) was 165 ± 18.9%, the FRAP [11] was 0.79 Trolox equiv per μM and the solubility at 90 min [12] was 84.8 ± 2.8 µM (≈ 21.6 µg/mL). The solubility at 24 h [12] was 74.2 ± 1.3 µM (≈ 18.9 µg/mL), the “Intracellular ROS, percentage compared to the untreated control cells (ROS/SRB), Caco‐2, 1 μM” value (Caco‐2 cells [13]) was 110.2±9.5^[b] % and the “Intracellular ROS, percentage compared to the untreated control cells (ROS/SRB), Caco‐2, 10 μM” value (Caco‐2 cells [13]) was 124.3±8.7^[c] %. The IC50 (HepG2 cells [14]) was 8.2 ± 0.9 µM.

COCCNC(=C\C(=O)/C=C/c1cccnc1)/C=C/c1cccnc1 [5 c, (1E,4Z,6E)‐5‐(2‐Methoxyethylamino)‐1,7‐di(pyridin‐3‐yl)hepta‐1,4,6‐trien‐3‐one] gave an IC50 (HepG2 cells [1]) of 66.4 ± 1.3 µM, an IC50 (Caco‐2 cells [2]) of 53.8 ± 0.6 µM and an IC50 (EA.hy926 cells [3]) of 63 ± 8.3 µM. It also gave an IC50 (Caco‐2 cells [4]) of 49.1 ± 0.6 µM, an activity at 1 µM (HT‐29 cells [5]) of 100 ± 5.8% and an activity at 10 µM (HT‐29 cells [5]) of 88.1 ± 3.6%. For the same molecule, the activity at 1 µM (HepG2 cells [6]) was 94.8 ± 4%, the activity at 10 µM (HepG2 cells [6]) was 88.4 ± 5.3% and the IC50 (EA.hy926 cells [7]) was 60 ± 10.5 µM. It also gave an IC50 (HT‐29 cells [8]) of 55.3 ± 12.5 µM, an IC50 (HT‐29 cells [9]) of 46 ± 15.8 µM and an activity at 1 µM (EA.hy926 cells [10]) of 83.7 ± 6.7%. It also gave an activity at 10 µM (EA.hy926 cells [10]) of 89.5 ± 2.7%, an FRAP [11] of 0.00 Trolox equiv per μM and a solubility at 90 min [12] of 895 ± 18 µM (≈ 300 µg/mL). The solubility at 24 h [12] was 2280 ± 174 µM (≈ 766 µg/mL), the “Intracellular ROS, percentage compared to the untreated control cells (ROS/SRB), Caco‐2, 1 μM” value (Caco‐2 cells [13]) was 102.4±8.8% and the “Intracellular ROS, percentage compared to the untreated control cells (ROS/SRB), Caco‐2, 10 μM” value (Caco‐2 cells [13]) was 243.2±17.5^[b] %. It also gave an IC50 (HepG2 cells [14]) of 56.7 ± 3.7 µM.

For O=C1C=C(/C=C/c2cccnc2)N(CCCO)C(c2cccnc2)C1 (centres unmarked) [6 f, (E)‐1‐(3‐Hydroxypropyl)‐2‐(pyridin‐3‐yl)‐6‐[2‐(pyridin‐3‐yl)vinyl]‐2,3‐dihydropyridin‐4(1H)‐one], the IC50 (HepG2 cells [1]) was greater than 75 µM, the IC50 (Caco‐2 cells [2]) was greater than 75 µM and the IC50 (EA.hy926 cells [3]) was greater than 75 µM. The IC50 (Caco‐2 cells [4]) was greater than 75 µM, the activity at 1 µM (HT‐29 cells [5]) was 111 ± 8.1% and the activity at 10 µM (HT‐29 cells [5]) was 106 ± 4.1%. For the same molecule, the activity at 1 µM (HepG2 cells [6]) was 88.8 ± 10.4%, the activity at 10 µM (HepG2 cells [6]) was 106 ± 13.1% and the IC50 (EA.hy926 cells [7]) was greater than 75 µM. The IC50 (HT‐29 cells [8]) was greater than 75 µM, the IC50 (HT‐29 cells [9]) was greater than 75 µM and the activity at 1 µM (EA.hy926 cells [10]) was 101 ± 1.3%. It also gave an activity at 10 µM (EA.hy926 cells [10]) of 106 ± 9.9%, an FRAP [11] of 0.00 Trolox equiv per μM and a solubility at 90 min [12] of 2460 ± 57.2 µM (≈ 826 µg/mL). For the same molecule, the solubility at 24 h [12] was 5000 ± 137 µM (≈ 1680 µg/mL), the “Intracellular ROS, percentage compared to the untreated control cells (ROS/SRB), Caco‐2, 1 μM” value (Caco‐2 cells [13]) was 100.5±2.4% and the IC50 (HepG2 cells [14]) was greater than 75 µM.

Molecule COc1cccc2c1C(=O)c1c(O)c3c(c(O)c1C2=O)C[C@@](O)(C(=O)CO)C[C@@H]3O[C@H]1C[C@H](N)[C@H](O)[C@H](C)O1 [Dox, doxorubicin hydrochloride, reference compound] has an IC50 (HepG2 cells [1]) of 2.5 ± 1.2 µM, an IC50 (Caco‐2 cells [2]) of 11.1 ± 1 µM and an IC50 (EA.hy926 cells [3]) of 1.4 ± 0.3 µM. It also gave an IC50 (Caco‐2 cells [4]) of 12.1 ± 0.8 µM, an IC50 (EA.hy926 cells [7]) of 1.4 ± 0.5 µM and an IC50 (HT‐29 cells [8]) of 4 ± 0.9 µM. It also gave an IC50 (HT‐29 cells [9]) of 3.5 ± 0.4 µM and an IC50 (HepG2 cells [14]) of 5.5 ± 1.4 µM.
